Measurements published in ChEMBL document CHEMBL6177921, “Enhancing the antimycobacterial efficacy of pyridine-4-carbohydrazide: linkage to additional antimicrobial agents via oxocarboxylic acids” (RSC Med Chem, 2025).
In brackets after ≈: the same amount, converted by molar mass.

How the values were obtained:
Type in all cases: functional
Mycobacterium kansasii [1] = assay: Antimycobacterial activity against INH/RIF/rifabutin/OFX/EMB Mycobacterium kansasii CNCTC 6509/96 clinical isolate assessed as bacterial growth inhibition incubated for 7 days by two-fold serial dilution method; conditions: CNCTC 6509/96, 168 h, time 7 day
How it was run: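 Šula's liquid semisynthetic medium; M. kansasii clinical isolate 6509/96 used at stock dilution 10−4, final ~1.5 × 10^5 CFU mL−1. Two-fold dilutions ran 1000–1 μM with final DMSO 1.0% (v/v). MIC was read visually as complete growth inhibition after 7, 14 and 21 days.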

[2] = test system: Mycobacterium tuberculosis; assay: Antimycobacterial activity against multidrug sensitive Mycobacterium tuberculosis H37Rv CNCTC 331/88 assessed as bacterial growth inhibition incubated for 14 days by two-fold serial dilution method; conditions: H37Rv CNCTC 331/88, 336 h, time 14 day
Pichia kudriavzevii [3] = assay: Antifungal activity against Candida krusei CCM 8271 measured after 24 to 48 hrs by microdilution broth method; conditions: time 24-48 hrs
How it was run: (§1)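 Yeast broth microdilution per EUCAST, slightly modified. Medium was RPMI-1640 with 2% glucose, MOPS-buffered to pH 7.0. Compounds were tested at 0.98–500 μM with final DMSO ≤1.0% (v/v). Inoculum came from 18–24 h cultures, final ~1–5 × 10^5 CFU mL−1. Plates were incubated statically, dark and humidified, at 35 ± 2 °C. MIC was read visually at 24 and 48 h (no visible growth).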

[4] = test system: Trichophyton interdigitale; assay: Antifungal activity against Trichophyton interdigitale CCM 8377 measured after 24 to 48 hrs by microdilution broth method; conditions: time 24-48 hrs
Mycobacterium avium [5] = assay: Antimycobacterial activity against INH/RIF/rifabutin/OFX/EMB resistant Mycobacterium avium CNCTC 330/88 assessed as bacterial growth inhibition incubated for 14 days by two-fold serial dilution method; conditions: CNCTC 330/88, 336 h, time 14 day
How it was run: (§2)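 M. avium CNCTC 330/88 (stock suspension dilution 10−5) grown in Šula's semisynthetic liquid medium; two-fold serial dilutions 1000 to 1 μM from DMSO stocks (final DMSO 1.0% v/v); final load 1.5 × 10^5 CFU mL−1; MIC read visually as lowest concentration giving complete growth inhibition after 14 and 21 days.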

Candida albicans [6] = assay: Antifungal activity against Candida albicans ATCC 24443 measured after 24 to 48 hrs by microdilution broth method; conditions: time 24-48 hrs; how it was run: as §1
Mycobacterium avium [7] = assay: Antimycobacterial activity against INH/RIF/rifabutin/OFX/EMB resistant Mycobacterium avium CNCTC 330/88 assessed as bacterial growth inhibition incubated for 21 days by two-fold serial dilution method; conditions: CNCTC 330/88, 504 h, time 21 day; how it was run: as §2
Candida parapsilosis [8] = assay: Antifungal activity against Candida parapsilosis CCM 8260 measured after 24 to 48 hrs by microdilution broth method; conditions: Lodderomyces parapsilosis, time 24-48 hrs; how it was run: as §1
Mycobacterium kansasii [9] = assay: Antimycobacterial activity against multi-drug resistant Mycobacterium kansasii CNCTC 6509/96 clinical isolate assessed as bacterial growth inhibition incubated for 14 days by two-fold serial dilution method; conditions: CNCTC 6509/96, 336 h, time 14 day
How it was run: (§3)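 M. kansasii clinical isolate 6509/96 (stock dilution 10−4) in Šula's semisynthetic liquid medium; two-fold serial dilutions 1000 to 1 μM, DMSO final 1.0% v/v; final load 1.5 × 10^5 CFU mL−1; MIC read visually as complete growth inhibition at 7, 14 and 21 days.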

Lichtheimia corymbifera = assay: Antifungal activity against Lichtheimia corymbifera CCM 8077 measured after 24 to 48 hrs by microdilution broth method; conditions: time 24-48 hrs
How it was run: (§4)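 Filamentous fungi tested by broth microdilution per EUCAST with minor changes. Compounds were tested at 0.98–500 μM with final DMSO ≤1.0% (v/v). Plates were incubated statically, dark and humidified, at 35 ± 2 °C for 24 and 48 h. MIC was the lowest concentration showing no visible growth.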

Candida tropicalis [10] = assay: Antifungal activity against Candida tropicalis CCM 8264 measured after 24 to 48 hrs by microdilution broth method; conditions: time 24-48 hrs; how it was run: as §1
Candida parapsilosis [11] = assay: Antifungal activity against Candida parapsilosis ATCC 22019 measured after 24 to 48 hrs by microdilution broth method; conditions: Lodderomyces parapsilosis, time 24-48 hrs; how it was run: as §1
Candida tropicalis [12] = assay: Antifungal activity against Candida tropicalis ATCC 750 measured after 24 to 48 hrs by microdilution broth method; conditions: time 24-48 hrs; how it was run: as §1
Aspergillus fumigatus = assay: Antifungal activity against Aspergillus fumigatus ATCC 204305 measured after 24 to 48 hrs by microdilution broth method; conditions: time 24-48 hrs; how it was run: as §4
Aspergillus flavus = assay: Antifungal activity against Aspergillus flavus CCM 8363 measured after 24 to 48 hrs by microdilution broth method; conditions: time 24-48 hrs; how it was run: as §4
Mycobacterium kansasii [13] = assay: Antimycobacterial activity against multi-drug resistant Mycobacterium kansasii clinical isolate CNCTC 6509/96 assessed as bacterial growth inhibition incubated for 21 days by two-fold serial dilution method; conditions: CNCTC 6509/96, 504 h, time 21 day; how it was run: as §3
Pichia kudriavzevii [14] = assay: Antifungal activity against Candida krusei ATCC 6258 measured after 24 to 48 hrs by microdilution broth method; conditions: time 24-48 hrs; how it was run: as §1
[15] = test system: Mycobacterium tuberculosis; assay: Antimycobacterial activity against Mycobacterium tuberculosis H37Rv CNCTC 331/88 assessed as bacterial growth inhibition incubated for 21 days by two fold serial dilution method; conditions: H37Rv CNCTC 331/88, 504 h, time 21 day
Candida albicans [16] = assay: Antifungal activity against Candida albicans CCM 8320 measured after 24 to 48 hrs by microdilution broth method; conditions: time 24-48 hrs; how it was run: as §1
[17] = test system: Trichophyton interdigitale; assay: Antifungal activity against Trichophyton interdigitale ATCC 9533 measured after 24 to 48 hrs by microdilution broth method; conditions: time 24-48 hrs

Row | SMILES | MIC (Mycobacterium kansasii [1]) [µM] | MIC [2] [µM] | MIC (Pichia kudriavzevii [3]) [µM] | MIC [4] [µM] | MIC (Mycobacterium avium [5]) [µM] | MIC (Candida albicans [6]) [µM] | MIC (Mycobacterium avium [7]) [µM] | MIC (Candida parapsilosis [8]) [µM] | MIC (Mycobacterium kansasii [9]) [µM] | MIC (Lichtheimia corymbifera) [µM] | MIC (Candida tropicalis [10]) [µM] | MIC (Candida parapsilosis [11]) [µM] | MIC (Candida tropicalis [12]) [µM] | MIC (Aspergillus fumigatus) [µM] | MIC (Aspergillus flavus) [µM] | MIC (Mycobacterium kansasii [13]) [µM] | MIC (Pichia kudriavzevii [14]) [µM] | MIC [15] [µM] | MIC (Candida albicans [16]) [µM] | MIC [17] [µM]
1 | C/C(=N\NC(=O)c1ccncc1)C(=O)Nc1ccc(S(=O)(=O)Nc2nc(C)cc(C)n2)cc1 | 16 (≈ 7.48 µg/mL) | 1 (≈ 0.468 µg/mL) | > 500 | > 500 | 500 (≈ 234 µg/mL) | > 500 | 500 (≈ 234 µg/mL) | > 500 | 32 (≈ 15 µg/mL) | > 500 | > 500 | > 500 | > 500 | > 500 | > 500 | 32 (≈ 15 µg/mL) | > 500 | 1 (≈ 0.468 µg/mL) | > 500 | > 500
2 | C/C(=N\NC(=O)c1ccncc1)C(=O)Nc1ccccc1Oc1ccccc1 | 4 (≈ 1.5 µg/mL) | 0.25 (≈ 0.0936 µg/mL) | > 500 | > 500 | ≥ 1000 | > 500 | ≥ 1000 | > 500 | 8 (≈ 3 µg/mL) | > 500 | > 500 | > 500 | > 500 | > 500 | > 500 | 16 (≈ 5.99 µg/mL) | > 500 | 0.5 (≈ 0.187 µg/mL) | > 500 | > 500
3 | C/C(=N\NC(=O)c1ccncc1)C(=O)Nc1ccc(S(N)(=O)=O)cc1 | 32 (≈ 11.6 µg/mL) | 2 (≈ 0.723 µg/mL) | > 500 | > 500 | ≥ 1000 | > 500 | ≥ 1000 | > 500 | 64 (≈ 23.1 µg/mL) | > 500 | > 500 | > 500 | > 500 | > 500 | > 500 | 64 (≈ 23.1 µg/mL) | > 500 | 2 (≈ 0.723 µg/mL) | > 500 | > 500
4 | C/C(=N\NC(=O)c1ccncc1)C(=O)Nc1ccc(Oc2ccc(Cl)cc2)cc1 | 1 (≈ 0.409 µg/mL) | 0.5 (≈ 0.204 µg/mL) | > 500 | > 500 | 500 (≈ 204 µg/mL) | > 500 | 500 (≈ 204 µg/mL) | > 500 | 2 (≈ 0.818 µg/mL) | > 500 | > 500 | > 500 | > 500 | > 500 | > 500 | 4 (≈ 1.64 µg/mL) | > 500 | 0.5 (≈ 0.204 µg/mL) | > 500 | > 500
5 | COc1cnc(NS(=O)(=O)c2ccc(NC(=O)/C(C)=N/NC(=O)c3ccncc3)cc2)nc1 | 32 (≈ 15 µg/mL) | 2 (≈ 0.939 µg/mL) | > 500 | > 500 | ≥ 1000 | > 500 | ≥ 1000 | > 500 | 32 (≈ 15 µg/mL) | > 500 | > 500 | > 500 | > 500 | > 500 | > 500 | 32 (≈ 15 µg/mL) | > 500 | 2 (≈ 0.939 µg/mL) | > 500 | > 500
6 | C/C(=N\NC(=O)c1ccncc1)C(=O)Nc1ccc(S(=O)(=O)Nc2nccs2)cc1 | 16 (≈ 7.11 µg/mL) | 1 (≈ 0.444 µg/mL) | > 500 | > 500 | ≥ 1000 | > 500 | ≥ 1000 | > 500 | 16 (≈ 7.11 µg/mL) | > 500 | > 500 | > 500 | > 500 | > 500 | > 500 | 16 (≈ 7.11 µg/mL) | > 500 | 1 (≈ 0.444 µg/mL) | > 500 | > 500
7 | COc1ccc(NS(=O)(=O)c2ccc(NC(=O)/C(C)=N/NC(=O)c3ccncc3)cc2)nn1 | 32 (≈ 15 µg/mL) | 1 (≈ 0.469 µg/mL) | > 500 | > 500 | ≥ 1000 | > 500 | ≥ 1000 | > 500 | 32 (≈ 15 µg/mL) | > 500 | > 500 | > 500 | > 500 | > 500 | > 500 | 32 (≈ 15 µg/mL) | > 500 | 1 (≈ 0.469 µg/mL) | > 500 | > 500
8 | C/C(=N\NC(=O)c1ccncc1)C(=O)Nc1ccc(S(=O)(=O)Nc2ncccn2)cc1 | 32 (≈ 14.1 µg/mL) | 2 (≈ 0.879 µg/mL) | > 500 | > 500 | 1000 (≈ 439 µg/mL) | > 500 | ≥ 1000 | > 500 | 64 (≈ 28.1 µg/mL) | > 500 | > 500 | > 500 | > 500 | > 500 | > 500 | 64 (≈ 28.1 µg/mL) | > 500 | 2 (≈ 0.879 µg/mL) | > 500 | > 500
